Test results reported in ChEMBL document CHEMBL3244101, “2-, 3-, and 4-(alpha, alpha, beta, beta-tetrafluorophenethyl)benzylamines. A new class of antiarrhythmic agents” (J Med Chem, 1977).

Tests used:
[1] = system: Canis familiaris; test: Effect on cardiac conduction in anesthetized acute myocardial infarction dog model assessed as increase in QT duration at 40 mg/kg, iv administered 10 mins prior to infarction measured after 10 mins (reference value: 2 ms); format: functional, Canis lupus familiaris, Heart
[2] = system: Canis familiaris; test: Effect on cardiac conduction in anesthetized acute myocardial infarction dog model assessed as increase in PR interval at 20 mg/kg, iv administered 10 mins prior to infarction measured after 10 mins (reference value: 0 ms); format: functional, Canis lupus familiaris, Heart
[3] = system: Canis familiaris; test: Hypotensive activity in iv dosed anesthetized dog at higher doses; format: ADME, organism-based, Canis lupus familiaris; conditions: in vivo
[4] = system: Canis familiaris; test: Reduction in heart rate in anesthetized acute myocardial infarction dog model at 40 mg/kg, iv administered 10 mins prior to infarction (reference value: 6 bpm); format: functional, Canis lupus familiaris
[5] = system: Canis familiaris; test: Effect on cardiac conduction in anesthetized acute myocardial infarction dog model assessed as increase in QT duration at 20 mg/kg, iv administered 10 mins prior to infarction measured after 10 mins (reference value: 2 ms); format: functional, Canis lupus familiaris, Heart
[6] = system: Canis familiaris; test: Reduction in heart rate in anesthetized acute myocardial infarction dog model at 20 mg/kg, iv administered 10 mins prior to infarction (reference value: 6 bpm); format: functional, Canis lupus familiaris
[7] = system: Canis familiaris; test: Myocardial depressant activity in iv dosed anesthetized dog at higher doses; format: ADME, organism-based, Canis lupus familiaris, Myocardium; conditions: in vivo
[8] = system: Canis familiaris; test: Effect on cardiac conduction in anesthetized acute myocardial infarction dog model assessed as increase in PR interval at 40 mg/kg, iv administered 10 mins prior to infarction measured after 10 mins (reference value: 0 ms); format: functional, Canis lupus familiaris, Heart
[9] = system: Canis familiaris; test: Antiarrhythmic activity in anesthetized acute myocardial infarction dog model assessed as normal ECG complexes at 20 mg/kg, iv administered 10 mins prior to infarction measured during 1-hr postinfarction period (reference value: 19%); format: functional, Canis lupus familiaris, Heart
Procedure, shortened: (§1)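 Sclerosing agent (tetrafluorohexachlorobutane) injected into the anterior descending coronary artery to produce a multifocal ventricular arrhythmia. Single iv dose 10 min before infarction. Segmented ECG tracings over the 1 h after infarction were scored as the percentage of complexes of sinus origin (normal). Saline controls were run alongside.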

[10] = system: Canis familiaris; test: Antiarrhythmic activity in anesthetized acute myocardial infarction dog model assessed as normal ECG complexes at 40 mg/kg, iv administered 10 mins prior to infarction measured during 1-hr postinfarction period (reference value: 19%); format: functional, Canis lupus familiaris, Heart; procedure, shortened: as §1

Q: Which results are given for `CCN(CC)CCNC(=O)c1ccc(N)cc1` [PROCAINAMIDE]?
A: Time [1]: 33 ms; Time [2]: 10 ms; Activity [3]: Toxic; Activity [4]: 25 bpm; Time [5]: 40 ms; Activity [6]: 26 bpm; Activity [7]: Toxic; Time [8]: 23 ms; Activity [9]: 32%; Activity [10]: 55%
